Only some compounds are listed: those with a hit (about 2% of all), similar ones and a draw of the others.
PPC-1+TRAIL kill – compounds killing PPC-1 cancer cells with TRAIL present, primary screen, TRAIL potentiator project, ATPLite luminescence, uHTS; PPC-1 cells + TRAIL, ATPLite viability luminescence; cell killing (% activity), % at 4 µM or 5 µM; 0.41% of 220,000 active;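 active means cell killing above 50% in the first pass at 4 µM, then a duplicate retest at 5 µM averaging 50% or more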;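 further: plate controls were cells with TRAIL plus DMSO for no effect and medium-only wells lacking cells for full effect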
C8 TRAIL sens – viability loss with TRAIL in NB7+C8 cells, primary screen, TRAIL sensitizer project, cell-based, ATPlite luminescence; inhibition (viability loss, TRAIL sensitization), % at 10 µM; 1% of 360,000 active; AID 624354, 2012;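 active means compounds causing at least 50% loss of cell viability in the single-dose screen, relative to plate controls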
HSP90 refold inh – HSP90 inhibitors, primary screen, cell lysate, luminescence; Heat shock protein HSP 90 (rabbit reticulocyte lysate; luciferase refolding); Rabbit reticulocyte lysate, luciferase refolding luminescence, 3 h; inhibition, % at 5.6 µM; 0.91% of 290,000 active; AID 1789, 2009;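 active means inhibition above the screen-wide mean plus 3 SD, computed separately per campaign, cut at about 16% in these data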;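 further: 0% = DMSO wells and 100% = 60 µM geldanamycin wells; inhibitors lower the luminescence because luciferase stays unfolded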
FLuc inh counter – firefly luciferase enzyme inhibitors, primary screen, artefact control for luciferase-based inhibitor screens, biochemical, luminescence, ATPLite. inhibition, % at 10 µM. 10 min. 1.5% of 200,000 active. AID 1006, 2008. Luciferin 4-monooxygenase (Photinus pyralis), P08659;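 active means inhibition above about 50% when tested at 10 µM, limit read from the data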
Target sequence (P08659 whole entry, looked up): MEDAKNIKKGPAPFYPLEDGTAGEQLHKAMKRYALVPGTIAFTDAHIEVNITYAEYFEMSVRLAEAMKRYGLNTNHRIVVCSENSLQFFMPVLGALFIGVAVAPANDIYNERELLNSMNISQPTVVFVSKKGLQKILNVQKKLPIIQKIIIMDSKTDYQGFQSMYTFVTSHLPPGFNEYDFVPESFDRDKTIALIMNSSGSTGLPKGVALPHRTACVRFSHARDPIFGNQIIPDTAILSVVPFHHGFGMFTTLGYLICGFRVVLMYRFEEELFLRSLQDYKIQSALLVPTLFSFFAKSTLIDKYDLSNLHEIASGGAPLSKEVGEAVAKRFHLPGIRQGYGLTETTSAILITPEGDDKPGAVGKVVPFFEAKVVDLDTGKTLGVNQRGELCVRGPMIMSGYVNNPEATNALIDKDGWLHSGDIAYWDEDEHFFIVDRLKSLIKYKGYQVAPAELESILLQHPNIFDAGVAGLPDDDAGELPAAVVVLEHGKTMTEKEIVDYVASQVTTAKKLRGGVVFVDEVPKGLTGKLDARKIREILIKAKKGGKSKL
FLuc act counter – FLuc activators, initial screening, artefact control for FLuc-dependent activation tests, biochemical, ATPlite luminescence | Luciferin 4-monooxygenase (Photinus pyralis), P08659 | ATPlite luciferase biochemical, 10 min; 0 = ATP-free wells, 1 = DMSO control | activation factor at 10 µM | 200,000 tested, under 10 active | AID 1027, 2008;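 active means luciferase activation factor, scaled between plate controls, of at least 2 with compound at 10 µM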
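Assay system – cell-free luciferase reagent · Medium – PBS-based ATP solution · Dosing – test compounds dosed from 2 mM stocks in 100% DMSO · Timing – 10 min, room temperature · Technique – light output (luminescence) · Measure – luminescence gain marking luciferase activators · Controls – No-ATP low control, compound-free enzyme-plus-ATP high control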
* hit, by the source's call; x = no result shown; ! = a repeat was not active.

SMILES | PPC-1+TRAIL kill | C8 TRAIL sens | HSP90 refold inh | FLuc inh counter | FLuc act counter
COCCNC(=S)N(C)[C@H]1C[C@H]2c3cc(-c4ccccc4)ccc3CCN2C(=O)[C@H]1[C@H](C)O | x | 2 | x | x | x
COc1cccc2c1C(=O)c1c(O)c3c(c(O)c1C2=O)CC(O)(C(=O)CO)CC3OC1CC(N(C)C)C(O)C(C)O1 (stereo not drawn) | x | 49 | x | x | x
CCN(CC)C(=S)Oc1ccc(Cl)cc1Cl | -3 | 8 | 0 | x | x
CC(C)c1cccc(-c2csc(C(C)(O)c3ccccc3)n2)c1 (stereo not drawn) | x | -4 | x | x | x
Oc1[nH]c2ccccc2c1C=Nc1ccc2c(c1)OCCO2 | 36 | 57* | -4 | 76* | 0.2
COc1cc(/C=N/Nc2nc3ccccc3[nH]c2=O)ccc1O | 10 | -2 | 3 | 50* | 0.5
COc1ccc(N2C(N)=NC(N)=NC23CCCC3)cc1 | -11 | 14 | -1 | -6 | 1.1
Cc1cccc(Cn2ncc(Cl)c(Cl)c2=O)c1 | 10 | 54* | 0 | -10 | 1.1
COc1ccc(Cl)cc1NC(=O)CCn1cnc2ccccc2c1=O | 22 | -12 | -2 | 3 | 1
CCOC(=O)C1=CN(CC)S(=O)(=O)NC1CC (stereo not drawn) | x | -6 | x | x | x
O=C(Cc1ccccc1)Nc1ccc(NC(=O)c2ccco2)nc1 | 10 | 12 | -2 | 34 | 0.7
Cc1ccn2cc(C(=O)Nc3cccc(C(=O)NC4CC4)c3)nc2c1 | x | 54* | x | x | x
O=C(NC1CCCCC1)C(c1cccnc1)N(C(=O)CCl)c1ccc(F)cc1 (stereo not drawn) | 1 | 94* | 0 | -8 | 1.1
Cc1ccc(-c2nc(N)s[n+]2-c2ccccc2)cc1 | 17 | 22 | 2 | 80* | 0.2
CCN1CCN(c2cc(C)c3cc(NC(=S)N4CCCC(C)C4)ccc3n2)CC1 (stereo not drawn) | -5 | 21 | 31* | -6 | 1.1
O=C(NC(=S)Nc1ccccc1[N+](=O)[O-])c1ccccc1 | 5 | 20 | 3 | x | x
CCC(C)C(NC(=O)C(Cc1ccc(O)cc1)NC(=O)OCc1ccccc1)C(=O)OC (stereo not drawn) | x | 9 | x | x | x
N/C(Cc1ccc(Cl)cc1Cl)=N\OC(=O)c1ccccc1 | -1 | 1 | -2 | -5 | 1
CC(C)(C)n1ncc2c(=O)n(CC(=O)c3ccccc3)cnc21 | -5 | 16 | -4 | 12 | 0.9
COC(=O)Nc1sccc1C(=O)Nc1sccc1C(=O)OC | -10 | -8 | 3 | -6 | 1.1
OC(c1ccc(F)c(F)c1)c1nc(-c2ccc3c(c2)OCO3)cs1 (stereo not drawn) | x | -9 | x | x | x
COc1ccc(C(=O)N[C@H](C(=O)NC2CCCCC2)C(C)C)cc1 | x | -8 | x | x | x
Cc1ccc(C)c(OCC(=O)Nc2cccc(C(=O)O)c2)c1C | 4 | -8 | 1 | -2 | 1
C=CCNc1nc(NCc2ccc(N(C)C)cc2)c2sc(-c3ccccc3)cc2n1 | x | 21 | x | x | x
Cc1nn(CC(=O)NCCCN2CCC(Cc3ccccc3)CC2)c(=O)c2cc(-c3ccccc3)nn12 | x | 23 | 2 | x | x
SMILES | PPC-1+TRAIL kill | C8 TRAIL sens | HSP90 refold inh | FLuc inh counter | FLuc act counter
CNC(=O)c1c(NC(=O)c2cccc(N3C(=O)CCC3=O)c2)sc2c1CCCC2 | 9 | 11 | 1 | x | x
CC(=O)c1sc(NC(=O)c2cc(=O)c3ccccc3o2)nc1C | 38 | 54* | 3 | 83* | 0.2
COc1ccc(NC(=O)c2cc3n(n2)C(C(F)(F)F)CC(c2ccco2)N3)cc1 (stereo not drawn) | -6 | -11 | 1 | -2 | 1
CCOC(=O)c1ccc(N=c2sc(C(=O)OC)cc(=O)n2-c2ccc(C(=O)OCC)cc2)cc1 | -4 | 65* | 3 | -11 | 1.1
CCC(C)c1ccc(S(=O)(=O)N2CCN(S(=O)(=O)c3ccc(NC(C)=O)cc3)CC2)cc1 (stereo not drawn) | x | 5 | 2 | x | x
CN(C)c1ccnc2c[cH-]cc12.[Fe].c1ccc(-[c-]2[c-](-c3ccccc3)[c-](-c3ccccc3)[c-](-c3ccccc3)[c-]2-c2ccccc2)cc1 (stereo not drawn) | 27 | 89*! | x | x | x
Nc1cccc(-c2cn3cc(C(F)(F)F)cc(Cl)c3n2)c1 | 33 | 34 | 8 | 68* | 0.3
CC1(C(=O)NS(=O)(=O)C2CC2)CCCN(C(=O)/C=C/c2ccccc2)C1 (stereo not drawn) | x | 9 | x | x | x
COC(=O)CSc1ccc(-c2nc3ccc(C)cc3[nH]2)cn1 | 24 | 10 | 0 | 61* | 0.4
CCCCN1C(=O)C(CC(=O)NC(c2ccccc2)c2ccccc2)CC(C(=O)N(C(C)C)C(C)C)=C1C (stereo not drawn) | x | 1 | x | x | x
O=C(/C=C/c1ccc(Cl)cc1Cl)N1CCc2ccccc21 | 38 | 61* | -4 | 63* | 0.4
Cc1cc(=O)[nH]c2nnc(-c3ccc(Cl)cc3)n12 | x | 68* | -1 | x | x
CCc1ccc(C(=O)Nc2cc(C)ccc2F)s1 | 10 | 53* | -1 | 16 | 0.8
CC1CCCC(C)N1C(=O)c1cc(-c2ccc3c(c2)OCO3)on1 (stereo not drawn) | x | 10 | 2 | x | x
COc1ccc(Cl)cc1NC(=O)CSc1nc(=O)n(CCN(C)C)c2c1CCCC2 | x | 7 | x | x | x
CC1CCN(c2ccc(-c3ccc(NC(=O)C(F)(F)F)cc3)nn2)CC1 | x | 89* | 4 | x | x
c1ccc2cc(N3CCCCC3)ccc2c1 | x | 7 | x | x | x
CCN(CC)c1ccc(C=C2C(=O)OC3(CCCCC3)OC2=O)cc1 | 28 | -2 | 3 | -5 | 1
CC(C)c1ccc2oc3nc(N)c(C(=O)O)cc3c(=O)c2c1 | 83* | x | 4 | 95* | 0.1
C/C(=N\NC(=O)c1cc(O)ccc1O)c1cccc(NC(=O)c2ccc(Cl)cc2)c1 | x | 58* | 11 | x | x
COc1cc(CNc2ccc(N3CCCC3)cc2)ccc1OCc1ccccc1F | 0 | 30 | -3 | 57* | 0.4
CCCC(=O)N1CCCC(c2cc(C(=O)Nc3ccccc3)no2)C1 (stereo not drawn) | x | 52* | x | x | x
O=C(NCCc1csc(-c2ccccc2)n1)c1c(F)cccc1F | 10 | -16 | 41* | 0 | 1
O=C(NC(=O)c1ccccc1)OCCN1C(=O)c2ccccc2C1=O | 15 | -4 | 3 | -6 | 1.1
COC(=O)C1=C(C)N(Cc2ccccc2)C(=NCc2cccc(Cl)c2)N[C@H]1c1cccc(F)c1 | x | 81* | x | x | x
Cc1cc(-c2ccccc2)nc(N/N=C/c2cccnc2)n1 | 38 | 39 | -3 | 74* | 0.3
CC(C)(C)c1ccc(OCc2ccc(C(=O)N/N=C/c3ccc(O)c(O)c3)cc2)cc1 | 2 | 24 | 17* | -1 | 1
Cc1ccc(C(=O)Sc2cccccc2=O)cc1 | x | 61* | 10 | x | x
CCOc1ccc(NC(=O)c2ccc(NS(=O)(=O)c3cccc4cccnc34)cc2)cc1 | x | 3 | x | x | x

Bioassay records deposited in PubChem BioAssay by several laboratories.
